Arrestin-AP2 inh: inhibitors of human beta-arrestin and AP2 interaction; AID 504490; FITC-arrestin peptide / GST-AP2 beads, flow cytometry; AP2 beta2 appendage carries R879A mutation; 0.31% of 340,000 active; inhibition, % at 10 µM;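 active means inhibition above a set limit, near 3 SD of compounds lacking own fluorescence, cut at about 54% in these data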;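 further: plate controls were DMSO wells for no effect and 5 µM unlabelled arrestin peptide for full effect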
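System: GST-tagged AP2 beta2-adaptin appendage (R879A) on 4 µm glutathione beads / Reagent: FITC-arrestin peptide, 50 nM / Detection: HyperCyt-sampled flow cytometry, FL1 channel, ex 488/em 535 nm / Timing: 12 min plus 1 h, RT / Buffer or medium: PBS plus Tween 20 (0.05%) and BSA (0.1%)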
FAS-TE inh: inhibitors of human fatty acid synthase thioesterase domain | AID 602261 | inhibition, % at 15 µM | P49327 | recombinant FAS-TE, OMFH fluorogenic substrate, fluorescence endpoint | 0.67% of 360,000 active;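 active means compounds whose normalised, plate-corrected inhibition of enzyme fluorescence in the single-dose primary screen is 50% or more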;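 further: 0% = DMSO with enzyme and 100% = substrate without enzyme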
Target sequence (P49327 whole entry, looked up, the tested form may be a part): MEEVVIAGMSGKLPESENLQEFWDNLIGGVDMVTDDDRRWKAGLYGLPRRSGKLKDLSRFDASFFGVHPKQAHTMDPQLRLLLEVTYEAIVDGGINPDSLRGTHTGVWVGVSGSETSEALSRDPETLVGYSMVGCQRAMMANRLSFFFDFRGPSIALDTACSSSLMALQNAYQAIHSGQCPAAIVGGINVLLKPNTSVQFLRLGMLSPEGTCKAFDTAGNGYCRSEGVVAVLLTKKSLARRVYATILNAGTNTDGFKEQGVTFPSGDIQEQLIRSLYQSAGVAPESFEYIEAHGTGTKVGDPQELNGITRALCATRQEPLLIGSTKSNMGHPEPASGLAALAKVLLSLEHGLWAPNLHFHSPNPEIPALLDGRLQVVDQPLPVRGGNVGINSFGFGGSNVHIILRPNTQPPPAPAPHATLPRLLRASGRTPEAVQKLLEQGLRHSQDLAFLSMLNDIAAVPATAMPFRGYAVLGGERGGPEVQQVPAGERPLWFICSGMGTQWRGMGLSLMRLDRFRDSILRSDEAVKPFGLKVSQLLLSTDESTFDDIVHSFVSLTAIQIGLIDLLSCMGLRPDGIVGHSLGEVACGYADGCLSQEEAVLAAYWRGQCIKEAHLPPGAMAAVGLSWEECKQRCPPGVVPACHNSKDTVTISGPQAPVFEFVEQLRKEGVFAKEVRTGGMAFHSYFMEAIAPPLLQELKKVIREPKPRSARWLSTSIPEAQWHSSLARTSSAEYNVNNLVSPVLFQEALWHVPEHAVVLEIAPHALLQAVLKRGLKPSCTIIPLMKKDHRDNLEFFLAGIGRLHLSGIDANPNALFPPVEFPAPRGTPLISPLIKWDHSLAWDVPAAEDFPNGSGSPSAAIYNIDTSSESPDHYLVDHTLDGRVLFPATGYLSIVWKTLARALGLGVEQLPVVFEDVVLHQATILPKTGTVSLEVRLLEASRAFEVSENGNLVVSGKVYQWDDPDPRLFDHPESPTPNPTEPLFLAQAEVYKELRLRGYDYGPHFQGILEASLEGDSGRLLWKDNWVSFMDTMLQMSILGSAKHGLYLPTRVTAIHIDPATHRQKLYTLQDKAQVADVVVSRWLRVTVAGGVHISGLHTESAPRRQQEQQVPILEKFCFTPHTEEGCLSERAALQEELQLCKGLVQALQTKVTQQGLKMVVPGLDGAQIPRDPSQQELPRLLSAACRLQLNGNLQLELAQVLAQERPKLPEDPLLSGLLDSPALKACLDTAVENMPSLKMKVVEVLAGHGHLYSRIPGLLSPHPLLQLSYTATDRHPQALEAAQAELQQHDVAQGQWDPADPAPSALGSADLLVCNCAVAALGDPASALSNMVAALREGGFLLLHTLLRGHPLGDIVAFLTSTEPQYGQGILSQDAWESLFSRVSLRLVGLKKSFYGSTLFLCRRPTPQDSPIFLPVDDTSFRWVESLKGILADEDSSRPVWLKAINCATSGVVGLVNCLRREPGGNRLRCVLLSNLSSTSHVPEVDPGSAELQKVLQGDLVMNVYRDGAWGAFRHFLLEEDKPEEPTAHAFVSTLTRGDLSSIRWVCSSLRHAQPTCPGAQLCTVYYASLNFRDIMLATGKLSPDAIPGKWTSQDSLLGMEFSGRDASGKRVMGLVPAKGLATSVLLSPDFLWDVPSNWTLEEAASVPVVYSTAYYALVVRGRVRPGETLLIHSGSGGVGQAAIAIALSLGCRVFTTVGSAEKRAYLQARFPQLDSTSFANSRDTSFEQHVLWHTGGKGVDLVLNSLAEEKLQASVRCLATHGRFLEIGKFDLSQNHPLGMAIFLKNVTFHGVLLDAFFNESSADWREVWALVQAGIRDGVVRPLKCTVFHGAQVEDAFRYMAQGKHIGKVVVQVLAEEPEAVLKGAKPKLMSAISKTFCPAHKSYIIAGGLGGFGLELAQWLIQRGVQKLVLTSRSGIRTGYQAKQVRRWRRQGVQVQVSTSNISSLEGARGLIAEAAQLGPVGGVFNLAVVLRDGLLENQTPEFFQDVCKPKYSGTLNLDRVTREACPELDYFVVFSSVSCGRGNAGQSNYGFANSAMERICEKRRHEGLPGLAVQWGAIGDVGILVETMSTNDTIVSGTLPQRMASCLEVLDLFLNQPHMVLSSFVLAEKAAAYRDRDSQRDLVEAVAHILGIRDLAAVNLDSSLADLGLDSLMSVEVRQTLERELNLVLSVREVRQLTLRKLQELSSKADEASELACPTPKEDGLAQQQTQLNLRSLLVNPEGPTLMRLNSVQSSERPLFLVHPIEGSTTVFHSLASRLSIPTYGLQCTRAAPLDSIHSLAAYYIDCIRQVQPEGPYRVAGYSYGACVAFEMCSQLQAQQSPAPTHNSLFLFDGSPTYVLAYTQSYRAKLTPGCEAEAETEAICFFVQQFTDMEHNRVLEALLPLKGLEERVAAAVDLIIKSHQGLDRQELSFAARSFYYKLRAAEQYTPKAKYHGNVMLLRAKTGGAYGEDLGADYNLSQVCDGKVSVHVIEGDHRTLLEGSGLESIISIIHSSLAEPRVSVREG
SENP1 FRET inh: blocks the human SENP1 SUMO protease catalytic domain; AID 624204; inhibition, % at 10 µM; Q9P0U3; recombinant SENP1 catalytic domain, CyPet-SUMO1-YPet FRET cleavage; 0.21% of 360,000 active;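 active means inhibition at least 30% at 10 µM, raw YFP signal under a set limit, fluorescence ratio 0.5 to 1.5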;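 further: 0% = enzyme with DMSO and 100% = no enzyme wells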
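Assay system: hSENP1 catalytic domain, recombinant. Amount: SENP1 enzyme, 20 pM final. Schedule: 50 min reaction, RT, dark. Technique: FRET, CFP and YFP emission. Control set: no-enzyme wells low, DMSO-plus-enzyme wells high control.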
iPSC survival up: increases survival of single human iPS cells | hiPSC single-cell survival, ATPlite luminescence; 100% = ROCK inhibitor wells, 0% = DMSO | survival enhancement, % at 20 µM | 0.044% of 360,000 active; in the data active means survival enhancement above about 18%;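 further: cells exposed to compounds for 16 hours before the ATP read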
GRIN3A LBD mod: modulators (binders) of human NR3A ligand-binding domain; NR3A LBD differential scanning fluorimetry, Tm shift; 0% = protein alone, 100% = glycine-bound protein; Tm shift relative to glycine control, % at 25 µM; 2.5% of 340,000 active;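 active means melting temperature shift of at least 10% of the positive control shift, at one fixed dose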
H9c2 protect: protects H9c2 cardiomyocytes from peroxide injury. H2O2 injury protection, ATPLite, 2 h. protection from H2O2 cell death, % at 20 µM. 0.63% of 360,000 active. AID 588492;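 active means compounds giving at least 50% protection of heart cells from peroxide-induced death in the single-dose screen, raw or plate-pattern-corrected value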;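 further: 0% = DMSO wells with peroxide and 100% = DMSO wells without peroxide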
Starred values were filed as active, the others as inactive; . = no result given; ! = a repeat was not active. A selection: hits, their analogues and other compounds. The true share with any hit is near 4%.

SMILES	Arrestin-AP2 inh	FAS-TE inh	SENP1 FRET inh	iPSC survival up	GRIN3A LBD mod	H9c2 protect
COc1ccc(Nc2nnc(SC(C(=O)Nc3cc(C)ccc3C)c3ccccc3)s2)cc1 (stereo not drawn)	13	5	3	0	17*	-7
COc1ccccc1NS(=O)(=O)c1ccc(O)c(C(=O)OCC(=O)c2ccc(Cl)cc2Cl)c1	10	27	-1	0	0	-1
CCc1cccc(NC(=O)Cn2ncn3c(cc4ccccc43)c2=O)c1	2	0	-10	-1	-1	-6
O=C(COC(=O)c1cc(S(=O)(=O)Nc2ccccc2Cl)ccc1O)Nc1nc2ccccc2s1	-6	26	0	0	24*	-24
O=C(Nc1cccc(C(F)(F)F)c1)Nc1ccc(N2CCCC2)c(S(=O)(=O)Nc2ccccc2Cl)c1	0	28	0	-2	30*	-19
S=C(Nc1ccccc1Cl)Nc1ccc(Cl)cc1Cl	-4	-5	1	-3	0	20
CCOC(=O)[C@]12CCCC=C1N(Cc1cccc3ccccc13)C(=O)[C@H](CC(=O)NCc1cccs1)C2	.	17	4	-1	.	.
COC(=O)C[C@H]1C[C@H]2c3cc(NC(=O)Nc4ccc(C(F)(F)F)cc4)ccc3O[C@H]2[C@@H](CO)O1	.	-2	0	-1	.	-2
CCC(C)n1c(SCC(=O)N(CC)c2c(N)n(Cc3ccccc3)c(=O)[nH]c2=O)nc2ccccc2c1=O (stereo not drawn)	21	-1	-4	0	0	2
COc1ccc(OC)c(NC(=O)CSc2nnc(C3CCCCC3)n2N)c1	22	-4	1	0	14*	2
Oc1c(C=C2N=c3ccccc3=N2)sc(=S)n1-c1ccc2ccccc2c1	11	-2	-15	0	17*	-6
CCN1CCc2c(C#N)c(N3CCOCC3)nc(N3CCOCC3)c2C1	2	-8	-31	-2	27*	8
COc1ccc(N(CC(=O)N/N=C/c2ccc(N(C)C)cc2)S(=O)(=O)c2ccccc2)cc1	-10	12	1	0	1	-8
O=C(O)c1ccccc1C(=O)Nc1cc(-c2ccccc2)[nH]n1	-7	-3	1	-1	0	-2
COc1cc(/C=N/Nc2nc(Nc3ccc(C)cc3)nc(-n3nc(C)cc3C)n2)cc(OC)c1OC	-4	1	3	-1	-4	57*
Cc1cc(N/N=C/c2ccc(O)cc2O)c2ccccc2n1	-3	-2	0	1	0	2
COc1cc(NC(=O)c2cccc([N+](=O)[O-])c2)ccc1NC(=O)c1ccco1	7	16	0	0	27*	4
O=C(Nc1ccc(Nc2ccccc2)cc1)c1ccc(Br)o1	32	26	2	4	21*	-16
[O-][n+]1onc2c1CCc1c-2nc(-c2ccccc2)n1OCc1ccccc1	7	5	-2	-2	0	3
CC(OC(=O)CCc1nc2ccccc2c(=O)[nH]1)C(=O)Nc1ccc2c(c1)OCO2 (stereo not drawn)	-7	-4	-3	-1	-3	50*
Cc1nn(C)cc1C(C(=O)NC1CCCCC1)N(C(=O)Cc1cccs1)c1ccc(F)cc1 (stereo not drawn)	5	-5	-1	3	-3	4
S=C(NNc1ccnc2cc(Cl)ccc12)Nc1ccccc1Cl	0	3	-20	-1	20*	-17
O=C(CN1C(=O)C(=O)N(Cc2ccccc2)C1=O)Nc1cc(Cl)cc(Cl)c1	25	13	2	-1	26*	-14
Nc1nc2ccccc2n1C(=O)c1ccco1	-7	-12	-1	-1	16*	-10
O=C(Cn1cc([N+](=O)[O-])cn1)N1CCN(c2ccccc2)CC1	10	13	0	0	0	0
SMILES	Arrestin-AP2 inh	FAS-TE inh	SENP1 FRET inh	iPSC survival up	GRIN3A LBD mod	H9c2 protect
COc1cc(NC(=O)c2ccnc(N)c2)cc(C(=O)Nc2cccc(C(F)(F)F)c2)c1	10	15	-2	-4	13*	10
CCCNC(=O)C1(C)CCN1C(=O)c1ccc(C(C)(C)C)cc1 (stereo not drawn)	.	-8	0	-1	.	-6
CC(C)(C)OC(=O)NCCc1nc(NC(=O)OCc2ccccc2)sc1C(=O)O	.	.	0	.	.	.
CCOc1ccc(-c2nc(CCl)cs2)cc1	1	10	1	0	-1	-14
Cc1cc(NC(=O)c2ccc3[nH]c(C)c(C)c3c2)ccn1	-16	-1	-3	2	12*	-9
Cc1cc(Nc2cccc(Cl)c2)nc(-c2ccccc2O)n1	-4	34	-3	0	37*	-20
O=C(CSc1nc2ccccc2s1)Nc1ccc2c(c1)OCO2	2	23	-3	1	14*	-18
CC(=O)Nc1cccc(Nc2nc(-c3ccccc3)nc3ccccc23)c1	-23	20	-3	-1	5	30
O=C(CCc1ccccc1)NC(NC(=S)Nc1cccc(Cl)c1)C(Cl)(Cl)Cl (stereo not drawn)	10	0	0	-3	38*	-14
O=C1NC[C@H](c2ccccc2)OC(=O)[C@H](Cc2ccc(F)cc2)C/C=C\C[C@H]1CC(=O)N(CCO)Cc1ccccc1	-4	14	1	0	-2	94*
Cc1cccc2[nH]c(-c3ccc(NC(=O)c4ccco4)cc3)nc12	-12	11	1	-2	31*	-44
COc1ccc(CN2C(=O)CCC2(C)c2nnnn2-c2ccc3c(c2)OCCO3)cc1OC (stereo not drawn)	.	-8	1	0	.	.
O=c1c2ccccc2nc(/C=C/c2c[nH]c3ccccc23)n1-c1ccc([N+](=O)[O-])cc1	.	-7	-18	-2	26*	19
NC(c1csc(NC(=O)Nc2ccc(OC(F)(F)F)cc2)n1)C1CCCCC1 (stereo not drawn)	.	-31	-4	-7	.	-22
CC1(C)SC(=S)N(NC(=O)Nc2cccc3ccccc23)C1N(O)C(=O)Nc1ccccc1 (stereo not drawn)	3	-106	1	-1	23*	-12
COc1ccc(/C=C/C(=O)Nc2nc(C)c(C(=O)N(C)C)s2)cc1	-21	-9	0	-1	-3	0
